Source: ChEMBL document CHEMBL1156920, “Structural analogues of schweinfurthin F: probing the steric, electronic, and hydrophobic properties of the D-ring substructure” (Bioorg Med Chem, 2010)
pEC50: −log10 of the molar value.

Tests used:
[1] = Cytotoxicity against human NCI60 cells; assay type: functional
SF-295 = experiment: Cytotoxicity against human SF295 cells after 44 hrs by MTT assay; assay type: functional, cell-based; details: SF-295, 44 h
Summary of the method: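 SF-295 cells cultured in RPMI 1640 and A549 cells in F-12, each with 10% FBS, penicillin–streptomycin, amphotericin B and L-glutamine, at 37 °C in 5% CO2. Cells were grown to 60% confluency, then treated for 44 h. Medium was replaced with medium containing 0.06 mg/mL MTT (phenol red-free RPMI for SF-295) for 4 h. Acid/Triton/isopropanol stop solution was added, plates incubated overnight at 37 °C, OD read at 540 and 650 nm, and EC50 calculated.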

UACC-62 = experiment: Growth inhibition of human UACC62 cells; assay type: functional
UACC-257 = experiment: Growth inhibition of human UACC257 cells; assay type: functional
SK-MEL-2 = experiment: Growth inhibition of human SK-MEL-2 cells; assay type: functional
M14 = experiment: Growth inhibition of human M14 cells; assay type: functional
U-251 = experiment: Growth inhibition of human U251 cells; assay type: functional
SF-539 = experiment: Growth inhibition of human SF539 cells; assay type: functional
SF-268 = experiment: Growth inhibition of human SF268 cells; assay type: functional
KM12 = experiment: Growth inhibition of human KM12 cells; assay type: functional
HT-29 = experiment: Growth inhibition of human HT-29 cells; assay type: functional
HCT-15 = experiment: Growth inhibition of human HCT15 cells; assay type: functional
HCT-116 = experiment: Growth inhibition of human HCT116 cells; assay type: functional
HCC 2998 = experiment: Growth inhibition of human HCC2998 cells; assay type: functional
NCI-H460 = experiment: Growth inhibition of human NCI-H460 cells; assay type: functional
NCI-H322M = experiment: Growth inhibition of human NCI-H322M cells; assay type: functional
NCI-H226 = experiment: Growth inhibition of human NCI-H226 cells; assay type: functional
HOP-92 = experiment: Growth inhibition of human HOP92 cells; assay type: functional
HOP-62 = experiment: Growth inhibition of human HOP62 cells; assay type: functional
SR = experiment: Growth inhibition of human SR cells; assay type: functional
[2] = Growth inhibition of human […] cells; assay type: functional
K562 = experiment: Growth inhibition of human K562 cells; assay type: functional
HL-60(TB) = experiment: Growth inhibition of human HL-60(TB) cells; assay type: functional
CCRF-CEM = experiment: Growth inhibition of human CCRF-CEM cells; assay type: functional
IGROV-1 = experiment: Growth inhibition of human IGROV1 cells; assay type: functional
OVCAR-3 = experiment: Growth inhibition of human OVCAR-3 cells; assay type: functional
OVCAR-4 = experiment: Growth inhibition of human OVCAR4 cells; assay type: functional
OVCAR-5 = experiment: Growth inhibition of human OVCAR5 cells; assay type: functional
SK-OV-3 = experiment: Growth inhibition of human SKOV3 cells; assay type: functional
786-0 = experiment: Growth inhibition of human 786-0 cells; assay type: functional
A498 = experiment: Growth inhibition of human A498 cells; assay type: functional
ACHN = experiment: Growth inhibition of human ACHN cells; assay type: functional
CAKI-1 = experiment: Growth inhibition of human Caki1 cells; assay type: functional
RXF 393 = experiment: Growth inhibition of human RXF393 cells; assay type: functional
TK-10 = experiment: Growth inhibition of human TK10 cells; assay type: functional
UO-31 = experiment: Growth inhibition of human UO31 cells; assay type: functional
PC-3 = experiment: Growth inhibition of human PC3 cells; assay type: functional
DU-145 = experiment: Growth inhibition of human DU145 cells; assay type: functional
MCF7 = experiment: Growth inhibition of human MCF7 cells; assay type: functional
MDA-MB-435 = experiment: Growth inhibition of human MDA-MB-435 cells; assay type: functional
BT-549 = experiment: Growth inhibition of human BT549 cells; assay type: functional
MDA-MB-468 = experiment: Growth inhibition of human MDA-MB-468 cells; assay type: functional
[3] = read-out: pLC50 (the source's name) (converted)

SMILES: COc1cc(CCc2cc(O)c(C/C=C(\C)CC/C=C(\C)CO)c(O)c2)cc2c1O[C@]1(C)CC[C@@H](O)C(C)(C)[C@H]1C2
- GI50 [1]: 4.9 µM
- pEC50 (SF-295): < 5.00
- GI50 (UACC-62): 4.79 µM
- CC50 (UACC-62; [3]): 81.3 µM
- TGI (UACC-62; read-out: pTGI (converted)): 20.9 µM
- GI50 (UACC-257): 6.61 µM
- LC50 (UACC-257): > 100 µM
- TGI (UACC-257; read-out: pTGI (converted)): 28.2 µM
- GI50 (SK-MEL-2): 3.89 µM
- LC50 (SK-MEL-2): 75.9 µM
- TGI (SK-MEL-2; read-out: pTGI (converted)): 17.4 µM
- GI50 (M14): 6.03 µM
- CC50 (M14; [3]): 83.2 µM
- TGI (M14; read-out: pTGI (converted)): 23.4 µM
- GI50 (U-251): 3.02 µM
- LC50 (U-251): 58.9 µM
- TGI (U-251; read-out: pTGI (converted)): 18.6 µM
- GI50 (SF-539): 2.29 µM
- LC50 (SF-539): 33.9 µM
- TGI (SF-539; read-out: pTGI (converted)): 11.7 µM
- GI50 (SF-268): 6.03 µM
- LC50 (SF-268): 87.1 µM
- TGI (SF-268; read-out: pTGI (converted)): 25.7 µM
- GI50 (KM12): 4.17 µM
- LC50 (KM12): 91.2 µM
- TGI (KM12; read-out: pTGI (converted)): 18.6 µM
- GI50 (HT-29): 7.94 µM
- LC50 (50% lethal concentration) (HT-29): 87.1 µM
- TGI (HT-29; read-out: pTGI (converted)): 26.3 µM
- GI50 (HCT-15): 5.01 µM
- LC50 (HCT-15): > 100 µM
- TGI (HCT-15; read-out: pTGI (converted)): 22.9 µM
- GI50 (HCT-116): 3.47 µM
- CC50 (HCT-116; [3]): 40.7 µM
- TGI (HCT-116; read-out: pTGI (converted)): 13.2 µM
- GI50 (HCC 2998): 6.17 µM
- TGI (HCC 2998; read-out: pTGI (converted)): 25.1 µM
- GI50 (NCI-H460): 3.31 µM
- LC50 (NCI-H460): 38.9 µM
- TGI (NCI-H460; read-out: pTGI (converted)): 10.7 µM
- GI50 (NCI-H322M): 5.5 µM
- CC50 (NCI-H322M; [3]): > 100 µM
- TGI (NCI-H322M; read-out: pTGI (converted)): 42.7 µM
- GI50 (NCI-H226): 13.2 µM
- LC50 (NCI-H226): > 100 µM
- TGI (NCI-H226; read-out: pTGI (converted)): 66.1 µM
- GI50 (HOP-92): 7.41 µM
- LC50 (HOP-92): > 100 µM
- TGI (HOP-92; read-out: pTGI (converted)): 47.9 µM
- GI50 (HOP-62): 10 µM
- LC50 (HOP-62): 53.7 µM
- TGI (HOP-62; read-out: pTGI (converted)): 22.9 µM
- GI50 (SR): 2.09 µM
- LC50 (SR): 66.1 µM
- TGI (SR; read-out: pTGI (converted)): 7.59 µM
- GI50 [2]: 1.45 µM
- LC50 [2]: > 100 µM
- TGI ([2]; read-out: pTGI (converted)): 7.24 µM
- GI50 (K562): 3.09 µM
- CC50 (K562; [3]): 64.6 µM
- TGI (K562; read-out: pTGI (converted)): 12.9 µM
- GI50 (HL-60(TB)): 3.02 µM
- CC50 (HL-60(TB); [3]): 95.5 µM
- TGI (HL-60(TB); read-out: pTGI (converted)): 12.6 µM
- GI50 (CCRF-CEM): 4.07 µM
- CC50 (CCRF-CEM; [3]): > 100 µM
- TGI (CCRF-CEM; read-out: pTGI (converted)): 45.7 µM
- GI50 (IGROV-1): 4.9 µM
- LC50 (IGROV-1): > 100 µM
- TGI (IGROV-1; read-out: pTGI (converted)): 26.3 µM
- GI50 (OVCAR-3): 11.5 µM
- LC50 (50% lethal concentration) (OVCAR-3): > 100 µM
- TGI (OVCAR-3; read-out: pTGI (converted)): 33.1 µM
- GI50 (OVCAR-4): 11.5 µM
- CC50 (OVCAR-4; [3]): > 100 µM
- TGI (OVCAR-4; read-out: pTGI (converted)): 45.7 µM
- GI50 (OVCAR-5): 20.9 µM
- LC50 (lethal concentration, 50% cell kill) (OVCAR-5): > 100 µM
- TGI (OVCAR-5; read-out: pTGI (converted)): 66.1 µM
- GI50 (SK-OV-3): 8.51 µM
- LC50 (SK-OV-3): > 100 µM
- TGI (SK-OV-3; read-out: pTGI (converted)): 31.6 µM
- GI50 (786-0): 2.4 µM
- LC50 (786-0): > 100 µM
- TGI (786-0; read-out: pTGI (converted)): > 100 µM
- GI50 (A498): 7.59 µM
- LC50 (A498): > 100 µM
- TGI (A498; read-out: pTGI (converted)): 61.7 µM
- GI50 (ACHN): 5.25 µM
- CC50 (ACHN; [3]): > 100 µM
- TGI (ACHN; read-out: pTGI (converted)): 35.5 µM
- GI50 (CAKI-1): 4.37 µM
- LC50 (CAKI-1): > 100 µM
- TGI (CAKI-1; read-out: pTGI (converted)): 21.9 µM
- GI50 (RXF 393): 0.363 µM
- CC50 (RXF 393; [3]): > 100 µM
- TGI (RXF 393; read-out: pTGI (converted)): 1.38 µM
- GI50 (TK-10): 13.2 µM
- LC50 (TK-10): > 100 µM
- TGI (TK-10; read-out: pTGI (converted)): 67.6 µM
- GI50 (UO-31): 3.47 µM
- CC50 (UO-31; [3]): > 100 µM
- TGI (UO-31; read-out: pTGI (converted)): 20 µM
- GI50 (PC-3): 5.5 µM
- CC50 (PC-3; [3]): > 100 µM
- TGI (PC-3; read-out: pTGI (converted)): 77.6 µM
- GI50 (DU-145): 6.46 µM
- LC50 (DU-145): > 100 µM
- TGI (DU-145; read-out: pTGI (converted)): 28.2 µM
- GI50 (MCF7): 2.95 µM
- CC50 (MCF7; [3]): 53.7 µM
- TGI (MCF7; read-out: pTGI (converted)): 12.9 µM
- GI50 (MDA-MB-435): 6.31 µM
- LC50 (MDA-MB-435): > 100 µM
- TGI (MDA-MB-435; read-out: pTGI (converted)): 32.4 µM
- GI50 (BT-549): 3.16 µM
- CC50 (BT-549; [3]): 75.9 µM
- TGI (BT-549; read-out: pTGI (converted)): 21.9 µM
- GI50 (MDA-MB-468): 5.89 µM
- LC50 (MDA-MB-468): > 100 µM
- TGI (MDA-MB-468; read-out: pTGI (converted)): 50.1 µM
